# According to ChEMBL document CHEMBL1649384, “Synthesis and antiproliferative activity of novel symmetrical alkylthio- and alkylseleno-imidocarbamates” (Eur J Med Chem, 2011):
# Legend:
# [1] = Cytotoxicity against human MCF10A cells after 72 hrs by MTT assay; format: cell-based, MCF-10A; settings: for GI50 at 72 h: MCF10A cells; for LC50 / TGI: mcf-10a, 72 h
# Summary of the method: (§1)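 Cells seeded per well: Hep-G2 1×10⁴, HT-29 4×10³, K-562 4×10³, MCF-7 1.2×10⁴, MCF-10A 7×10³, PC-3 2×10³. MCF-10A were grown in supplemented MEBM at 37 °C, 5% CO₂. Five concentrations were tested between 0.01 and 100, with 72 h exposure. Formazan was read by A590. GI₅₀ was taken relative to untreated controls, from at least three independent experiments.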
# MCF7 [2] = assay: Induction of apoptosis in human MCF7 cells assessed as apoptotic cells at 15 uM after 24 hrs by TUNEL assay; format: functional
# Summary of the method: (§2)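 TUNEL (Apo-Direct) on MCF-7 cells treated with compound or vehicle, with camptothecin as positive control. Cells were fixed in paraformaldehyde and then ethanol, labelled with FITC-dUTP for 1 h at 37 °C, counterstained with PI/RNase, and analysed by flow cytometry. Read-out is % apoptotic cells, mean ± SEM of three independent experiments in duplicate wells.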
# MCF7 [3] = assay: Induction of apoptosis in human MCF7 cells assessed as accumulation at G0/G1 phase at 15 uM after 24 hrs by DNA flow cytometric assay; format: functional
# Summary of the method: (§3)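 Exponentially growing MCF-7 cells were given compound or vehicle, with camptothecin as positive control. Cells were fixed in 1% paraformaldehyde in PBS pH 7.4 on ice for 1 h, then in 70% ethanol at −20 °C for 30 min. They were stained with PI/RNase for 30 min at RT in the dark. DNA content was measured by flow cytometry as % of total cells. Mean ± SEM of three independent experiments, duplicate wells.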
# PC-3 [4] = assay: Cytotoxicity against human PC3 cells after 72 hrs by CV method; format: functional; settings: PC-3, 72 h
# Summary of the method: (§4)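 Crystal violet check of the MTT data: eight concentrations between 0.01 and 100, with 72 h exposure. Cells were fixed in 4% formaldehyde for at least 20 min, then stained with 0.1% crystal violet for 30 min. GI₅₀ is the concentration halving growth relative to untreated controls.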
# MCF7 [5] = assay: Cytotoxicity against human MCF7 cells after 72 hrs by MTT assay; format: functional; settings: MCF7, 72 h; summary of the method: as §1
# MCF7 [6] = assay: Induction of apoptosis in human MCF7 cells assessed as accumulation at S phase at 15 uM after 48 hrs by DNA flow cytometric assay; format: functional; summary of the method: as §3
# PC-3 [7] = assay: Cytotoxicity against human PC3 cells after 72 hrs by MTT assay; format: functional; settings: PC-3, 72 h; for CC50: read-out: LC50 (the source's name); summary of the method: as §1
# MCF7 [8] = assay: Induction of apoptosis in human MCF7 cells assessed as accumulation at G2/M phase at 15 uM after 24 hrs by DNA flow cytometric assay; format: functional; summary of the method: as §3
# MCF7 [9] = assay: Induction of apoptosis in human MCF7 cells assessed as accumulation at G2/M phase at 15 uM after 48 hrs by DNA flow cytometric assay; format: functional; summary of the method: as §3
# MCF7 [10] = assay: Induction of apoptosis in human MCF7 cells assessed as accumulation at subG1 phase at 15 uM after 48 hrs by DNA flow cytometric assay; format: functional; summary of the method: as §3
# MCF7 [11] = assay: Induction of apoptosis in human MCF7 cells assessed as accumulation at subG1 phase at 15 uM after 24 hrs by DNA flow cytometric assay; format: functional; summary of the method: as §3
# HT-29 [12] = assay: Cytotoxicity against human HT-29 cells after 72 hrs by MTT assay; format: functional; settings: HT-29, 72 h; for CC50: read-out: LC50 (the source's name); summary of the method: as §1
# HepG2 = assay: Cytotoxicity against human HepG2 cells after 72 hrs by MTT assay; format: functional; settings: HepG2, 72 h; for CC50: read-out: LC50 (the source's name); summary of the method: as §1
# HT-29 [13] = assay: Cytotoxicity against human HT-29 cells after 72 hrs by CV method; format: functional; settings: HT-29, 72 h; summary of the method: as §4
# MCF7 [14] = assay: Induction of apoptosis in human MCF7 cells assessed as accumulation at S phase at 15 uM after 24 hrs by DNA flow cytometric assay; format: functional; summary of the method: as §3
# K562 = assay: Cytotoxicity against human K562 cells after 72 hrs by MTT assay; format: functional; settings: K562, 72 h; for CC50: read-out: LC50 (the source's name); summary of the method: as §1
# MCF7 [15] = assay: Induction of apoptosis in human MCF7 cells assessed as accumulation at G0/G1 phase at 15 uM after 48 hrs by DNA flow cytometric assay; format: functional; summary of the method: as §3
# MCF7 [16] = assay: Induction of apoptosis in human MCF7 cells assessed as apoptotic cells at 15 uM after 48 hrs by TUNEL assay; format: functional; summary of the method: as §2
Compound,Activity (MCF7 [3]) [%],GI50 (MCF7 [5]) [µM],TGI (MCF7 [5]) [µM],Activity (MCF7 [6]) [%],GI50 (PC-3 [7]) [µM],TGI (PC-3 [7]) [µM],CC50 (PC-3 [7]) [µM],Activity (MCF7 [8]) [%],Activity (MCF7 [9]) [%],Activity (MCF7 [10]) [%],Activity (MCF7 [11]) [%],GI50 (HT-29 [12]) [µM],TGI (HT-29 [12]) [µM],CC50 (HT-29 [12]) [µM],Activity (MCF7 [14]) [%],GI50 (K562) [µM],TGI (K562) [µM],CC50 (K562) [µM],Activity (MCF7 [15]) [%],Activity (MCF7 [16]) [%],further results
C[Se]/C(=N\C(=O)c1cccs1)NC(=O)c1cccs1,45.32,0.0034,5.64,25.21,1.34,63,> 100,23.85,22.74,14.14,9.31,0.00034,> 100,> 100,18.3,6.07,> 100,> 100,35.25,71.08,GI50 at 72 h [1]: 9.26 µM; LC50 [1]: 73.51 µM; TGI [1]: 41.14 µM; Activity (MCF7 [2]): 29.35%; GI50 (PC-3 [4]): 0.63 µM; LC50 (MCF7 [5]): > 100 µM; GI50 (HepG2): 0.63 µM; TGI (HepG2): 1.5 µM; CC50 (HepG2): 12.5 µM; GI50 (HT-29 [13]): 9 µM
C[Se]/C(=N\C(=O)c1cnc2ccccc2c1)NC(=O)c1cnc2ccccc2c1,73.06,0.66,8.03,32.68,2.33,43.6,> 100,7.21,19.97,11.34,10.29,0.2,> 100,> 100,8.1,3.8,29.9,74.8,32.87,27.19,GI50 at 72 h [1]: 20.3 µM; LC50 [1]: 83.86 µM; TGI [1]: 52.1 µM; GI50 (PC-3 [4]): 1.42 µM; LC50 (MCF7 [5]): 60.7 µM; GI50 (HepG2): 4.16 µM; TGI (HepG2): 23.7 µM; CC50 (HepG2): 87.8 µM; GI50 (HT-29 [13]): 0.46 µM
CC[C@@]1(O)C(=O)OCc2c1cc1n(c2=O)Cc2cc3ccccc3nc2-1 [CAMPTOTHECIN],65.62,0.01,0.16,16.91,0.06,> 100,> 100,11.51,15.15,25.73,10.92,0.05,31.6,31.6,10.4,0.06,50.1,> 100,41.61,71.45,Activity (MCF7 [2]): 21.25%
